From ChEMBL document CHEMBL5104174, “Development of tumor-targeting aza-vesamicol derivatives with high affinity for sigma receptors for cancer theranostics” (RSC Med Chem, 2022)

Columns and labels:
[1] = Drug uptake in tumor of Balb/c mouse xenografted with human DU-145 cells assessed as radioactivity at 37 kBq, iv and measured upto 24 hrs post-injection by gamma counter analysis; type: ADME, organism-based, Neoplasm; conditions: in vivo
In short: (§1)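 About 5 × 10⁶ DU-145 cells injected sc into the right dorsum of 4-week-old male BALB/c nude mice. Sacrificed at 1 and 24 h. Gamma counting, expressed as % injected dose, mean ± SD.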

[2] = Biodistribution in liver of Balb/c mouse xenografted with human DU-145 cells assessed as radioactivity at 37 kBq, iv and measured upto 24 hrs post-injection by gamma counter analysis; type: ADME, organism-based; conditions: in vivo; in short: as §1
[3] = Biodistribution in lung of Balb/c mouse xenografted with human DU-145 cells assessed as radioactivity at 37 kBq, iv and measured upto 24 hrs post-injection by gamma counter analysis; type: ADME, organism-based; conditions: in vivo; in short: as §1
[4] = Biodistribution in kidney of Balb/c mouse xenografted with human DU-145 cells assessed as radioactivity at 37 kBq, iv and measured upto 24 hrs post-injection by gamma counter analysis; type: ADME, organism-based; conditions: in vivo; in short: as §1
[5] = target: Sigma non-opioid intracellular receptor 1 (Rattus norvegicus, UniProt Q9R0C9); experiment: Displacement of (+)-[3H]pentazocine from sigma-1 receptor in Sprague-Dawley rat cerebral membrane incubated for 90 mins by liquid scintillation counter analysis; type: cell membranes, Cerebrum
Chain of Sigma non-opioid intracellular receptor 1 (Q9R0C9 whole entry): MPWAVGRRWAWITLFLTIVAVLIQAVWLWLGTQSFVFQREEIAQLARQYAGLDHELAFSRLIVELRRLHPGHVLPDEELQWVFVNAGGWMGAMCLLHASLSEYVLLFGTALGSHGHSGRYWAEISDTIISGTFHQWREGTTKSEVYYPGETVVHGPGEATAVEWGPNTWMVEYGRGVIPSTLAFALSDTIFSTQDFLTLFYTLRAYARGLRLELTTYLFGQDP

[6] = target: T1, Sigma intracellular receptor 2 (Rattus norvegicus, UniProt Q5U3Y7); experiment: Displacement of [3H]DTG from sigma-2 receptor in Sprague-Dawley rat liver membrane incubated for 90 mins in presence of by liquid scintillation counter analysis (+)-pentazocine by liquid scintillation counter analysis; type: cell membranes
T1 sequence (Q5U3Y7 whole entry): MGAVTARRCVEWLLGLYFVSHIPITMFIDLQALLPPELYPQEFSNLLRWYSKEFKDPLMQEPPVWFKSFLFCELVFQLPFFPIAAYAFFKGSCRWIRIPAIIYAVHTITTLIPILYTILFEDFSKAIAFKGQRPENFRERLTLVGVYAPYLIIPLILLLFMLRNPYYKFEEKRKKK

[7] = Metabolic stability in mouse plasma assessed parent compound remaining at 74 to 93 kBq incubated for 24 hrs by RP-HPLC analysis; type: ADME, cell-free; conditions: dose 74-93 kBq, read-out: Stability
In short: (§2)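 Ice-cold acetonitrile added, centrifuged 1700 g for 15 min at 4 °C, filtered 0.45 μm. Intact tracer measured by RP-HPLC; mean ± SD of three samples.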

[8] = Drug uptake in tumor of Balb/c mouse xenografted with human DU-145 cells assessed as radioactivity at 37 kBq, iv and measured after 1 hrs post-injection by gamma counter analysis; type: ADME, organism-based, Neoplasm; conditions: in vivo; in short: as §1
[9] = Stability of the compound in pH 7.4 phosphate buffer assessed as parent compound remaining at 22 to 82 kBq incubated for 24 hrs by RP-HPLC analysis; type: physicochemical; conditions: dose 22-82 kBq, read-out: Stability
[10] = Metabolic stability in mouse plasma assessed parent compound remaining at 74 to 93 kBq incubated for 1 hrs by RP-HPLC analysis; type: ADME, cell-free; conditions: dose 74-93 kBq, read-out: Stability; in short: as §2
[11] = Drug uptake in human DU-145 cells assessed as radioactivity at 3.7 kBq incubated for 15 to 120 mins; type: ADME, cell-based; conditions: time 15-120 min
In short: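 DU-145 cells grown in RPMI 1640 with 10% FBS, seeded and pre-incubated 24 h. Washed with ice-cold PBS, lysed in 1 M NaOH, counted and normalized to BCA protein. Mean ± SD.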

[12] = Biodistribution in ddY mouse neck assessed as radioactivity at 18 to 33 kBq, […] by gamma counter analysis; type: ADME, organism-based; conditions: in vivo, iv, dose 18-33 kBq
[13] = Biodistribution in ddY mouse blood assessed as blood clearance by measuring radioactivity at 18 to 33 kBq, iv […] and measured upto 24 hrs post-injection by gamma counter analysis; type: ADME, organism-based; conditions: in vivo, dose 18-33 kBq
In short: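 Male ddY mice, 6 weeks old, 28–30 g. Sacrificed at 10, 30 min, 1, 4, 8 and 24 h postinjection. Tissue radioactivity counted in a gamma counter.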

[14] = 1-Octanol/PBS partition coefficient, logP of the compound at pH 7.4 by shake flask method; type: physicochemical
In short: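 Radioiodinated tracer partitioned between 1-octanol and 0.1 M phosphate buffer pH 7.4 by shake-flask. Ratio of radioactivity in octanol to that in buffer, expressed as log P. Mean ± SD of four samples.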

[15] = Drug uptake in pancreas of Balb/c mouse xenografted with human DU-145 cells at 50 MBq, iv and measured after 24 hrs post-injection by SPECT/CT analysis; type: ADME, organism-based; conditions: in vivo
In short: (§3)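 DU-145 sc xenografts in BALB/c nude mice. HPLC-purified 123I-tracer given iv, 50 MBq or 38 MBq per tracer. Small-animal SPECT/CT at 24 h postinjection, 0.8 mm voxels.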

[16] = Drug uptake in thyroid gland of Balb/c mouse xenografted with human DU-145 cells at 50 MBq, iv and measured after 24 hrs post-injection by SPECT/CT analysis; type: ADME, organism-based; conditions: in vivo; in short: as §3
[17] = Drug uptake in tumor of Balb/c mouse xenografted with human DU-145 cells at 50 MBq, iv and measured after 24 hrs post-injection by SPECT/CT analysis; type: ADME, organism-based, Neoplasm; conditions: in vivo; in short: as §3
[18] = Drug uptake in pancreas of Balb/c mouse xenografted with human DU-145 cells at 38 MBq, iv and measured after 24 hrs post-injection by SPECT/CT analysis; type: ADME, organism-based; conditions: in vivo; in short: as §3
[19] = Drug uptake in thyroid gland of Balb/c mouse xenografted with human DU-145 cells at 38 MBq, iv and measured after 24 hrs post-injection by SPECT/CT analysis; type: ADME, organism-based; conditions: in vivo; in short: as §3
[20] = Drug uptake in tumor of Balb/c mouse xenografted with human DU-145 cells at 38 MBq, iv and measured after 24 hrs post-injection by SPECT/CT analysis; type: ADME, organism-based, Neoplasm; conditions: in vivo; in short: as §3

## O[C@H]1CCCC[C@@H]1N1CCC(c2ccc([125I])cc2)CC1
[1]
  Drug uptake: Active
[2]
  Drug uptake: Active
[3]
  Drug uptake: Active
[4]
  Drug uptake: Active

## O[C@H]1CCCC[C@@H]1N1CCN(CCc2ccccc2Br)CC1 (relative stereo)
[5]
  Ki: 10.2 nM
[6]
  Ki: 41.8 nM

## O[C@H]1CCCC[C@@H]1N1CCN(CCCc2cccc(Br)c2)CC1 (relative stereo)
[5]
  Ki: 7.7 nM
[6]
  Ki: 22.2 nM

## O[C@H]1CCCC[C@@H]1N1CCN(CCc2cccc(Br)c2)CC1 (relative stereo)
[5]
  Ki: 17.2 nM
[6]
  Ki: 25.1 nM

## O[C@H]1CCCC[C@@H]1N1CCN(CCCc2ccc(Br)cc2)CC1 (relative stereo)
[5]
  Ki: 4.4 nM
[6]
  Ki: 26 nM

## O[C@H]1CCCC[C@@H]1N1CCN(CCCc2ccc([125I])cc2)CC1 (relative stereo)
[1]
  Drug uptake: Active
[2]
  Drug uptake: Active
[3]
  Drug uptake: Active
[4]
  Drug uptake: Active

## O[C@H]1CCC[C@@H]1N1CCN(CCc2cccc(I)c2)CC1 (relative stereo)
[5]
  Ki: 7.9 nM
[6]
  Ki: 73.6 nM

## O[C@H]1CCC[C@@H]1N1CCN(CCCc2cccc([125I])c2)CC1 (relative stereo)
[7]
  remaining at 24 h: 94.8%
[8]
  Drug uptake: Active
[9]
  remaining at 24 h: 96.3%
[10]
  remaining at 1 h: 96.5%
[11]
  Drug uptake: Active
[12]
  Drug uptake: Active
[1]
  Drug uptake: Active
[13]
  Drug uptake: Active
[14]
  logD: 2.5

## O[C@H]1CCC[C@@H]1N1CCN(CCCc2cccc(I)c2)CC1 (relative stereo)
[5]
  Ki: 14.6 nM
[6]
  Ki: 16.9 nM

## O[C@H]1CCC[C@@H]1N1CCN(CCc2cccc([123I])c2)CC1 (relative stereo)
[15]
  Drug uptake: Active
[16]
  Drug uptake: Active
[17]
  Drug uptake: Active

## O[C@H]1CCC[C@@H]1N1CCN(CCc2cccc([125I])c2)CC1 (relative stereo)
[7]
  remaining at 24 h: 81.3%
[8]
  Drug uptake: Active
[9]
  remaining at 24 h: 96.9%
[10]
  remaining at 1 h: 95.6%
[11]
  Drug uptake: Active
[12]
  Drug uptake: Active
[1]
  Drug uptake: Active
[13]
  Drug uptake: Active
[14]
  logD: 2.08

## O[C@H]1CCC[C@@H]1N1CCN(CCCc2ccccc2Br)CC1 (relative stereo)
[5]
  Ki: 37.1 nM
[6]
  Ki: 116 nM

## O[C@H]1CCCC[C@@H]1N1CCN(CCc2ccc(Br)cc2)CC1 (relative stereo)
[5]
  Ki: 9.8 nM
[6]
  Ki: 44.5 nM

## O[C@H]1CCC[C@@H]1N1CCN(CCCc2cccc([123I])c2)CC1 (relative stereo)
[18]
  Drug uptake: Active
[19]
  Drug uptake: Active
[20]
  Drug uptake: Active

## O[C@H]1CCCC[C@@H]1N1CCN(CCCc2ccccc2Br)CC1 (relative stereo)
[5]
  Ki: 19.4 nM
[6]
  Ki: 32.5 nM

## O[C@H]1CCC[C@@H]1N1CCN(CCCc2cccc(Br)c2)CC1 (relative stereo)
[5]
  Ki: 4.8 nM
[6]
  Ki: 8.1 nM

## O[C@H]1CCC[C@@H]1N1CCN(CCc2ccccc2Br)CC1 (relative stereo)
[5]
  Ki: 21.5 nM
[6]
  Ki: 371 nM

## O[C@H]1CCC[C@@H]1N1CCN(CCc2cccc(Br)c2)CC1 (relative stereo)
[5]
  Ki: 12.4 nM
[6]
  Ki: 138 nM

## O[C@H]1CCC[C@@H]1N1CCN(CCCc2ccc(Br)cc2)CC1 (relative stereo)
[5]
  Ki: 8.1 nM
[6]
  Ki: 12.6 nM

## O[C@H]1CCC[C@@H]1N1CCN(CCc2ccc(Br)cc2)CC1 (relative stereo)
[5]
  Ki: 9.9 nM
[6]
  Ki: 148 nM
